Screening results: PubChem BioAssay, Broad Institute
Compounds with a hit are over-represented: about 3.1% of the library has one in this group of screens.
rRNA inh HTS: inhibitors of bacterial rRNA selective over humanized ribosomes; E. coli WT GFP vs humanized-ribosome RFP mutants, fluorescence, 24 h; hits give low values; DMSO median 0, no signal -100; GFP signal change (wild-type ribosome), % (concentration not given with the values); hit rate 1.6% among 350,000; AID 720706;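 active = significant combined selectivity score with lowered wild-type GFP, culture density cut under 30%, mutant RFP and density less affected; inactive = any of these conditions unmet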
INS-1E GSIS act: GLuc luminescence reporter in INS-1E cells, primary screen for activators of glucose-dependent secretion of insulin. INS-1E GLuc reporter insulin secretion, 2-3 h. activation, % at 16.6 µM. hit rate 0.61% among 370,000. AID 743287;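 active = lowest replicate activation of at least 40%, so every replicate reaches that level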;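 also: 0% = median of neutral control wells and 100% = median of IBMX positive control wells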
F508del corr: CFTR F508del correction in bronchial cells; hit rate 0.36% among 350,000; AID 720511; CFBE cells, YFP halide quenching; stimulated with forskolin plus potentiator P3; % fluorescence drop versus neutral controls; activity (quench increase), % at 7.58 µM;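 active = mean added fluorescence quench of at least 8% versus neutral control, with both replicates also reaching 8%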;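 also: cells transiently co-express mutant CFTR-F508del with the halide-sensitive YFP; corrector assay measuring rescue of mutant channel to the surface after 24 h compound exposure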
Cneo AK release: Cryptococcus neoformans lysis via adenylate kinase release | C. neoformans lysis, adenylate kinase release luminescence, 4 h; normalised: neutral wells 0, clomiphene wells 100 | lysis activity, % at 15 µM | hit rate 0.2% among 360,000 | AID 651654;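 active = mean lysis activity across replicates of at least 80%, whatever share of replicates individually reach that level; inactive = mean lysis activity below 80%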
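Signal: Adenylate kinase release luminescence | Assay system: Log-phase Cryptococcus neoformans yeast cells | Input: Cells at 5 × 10^6 per mL | Buffer or medium: Fresh YPD growth medium | Compound: Single dose | Schedule: Static 4 h at 37 °C with compound, 1 h detection | Controls: Clomiphene | Read-out: Luminescence rise reflecting yeast cell lysis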
miR122 inh: blocks miR-122 activity in Huh7 sensor cells; activation (reporter increase), % at 12.5 µM; hit rate 0.3% among 340,000; AID 602342; Huh7 miR-122 Renilla luciferase sensor, 48 h; neutral wells = 0, positive control = 100;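 active = mean replicate activation score at least 90 and every replicate individually at or above 90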;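 also: higher luciferase means less miR-122 activity so hits act as miR-122 inhibitors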
HIV Env fusion: blocks HIV Env-driven cell-cell fusion | hit rate 1.1% among 360,000 | inhibition, % at 12.3 µM | HeLa-JRFL Env/CEM21 cell fusion, luciferase;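 active = mean replicate inhibition score of at least 50 and every replicate individually at or above 50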;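 also: 0% = plate neutral controls and 100% = maraviroc near 300 nM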
Numbers without * were called inactive; x = no result shown; [ ] = another dose, or the depositor's remark.

SMILES	rRNA inh HTS	INS-1E GSIS act	F508del corr	Cneo AK release	miR122 inh	HIV Env fusion
CS(=O)(=O)N1CCCCC1c1cc(C(=O)Nc2cccc3c2CCCC3)no1 (stereo not given)	-1.3	54.1*	2.9	0.1	1.9	-12.1
COc1cc2c(cc1OC)C(CC#N)=NC(C)(C)C2	x	x	x	x	3.3	x
CC(C)NC(=O)N1CCCN(c2nc3ccc(Cl)cc3s2)CC1	-24.4*	-24.5	-1.9	0.0	-2.9	20.9
CNC[C@H]1Oc2ncc(-c3ccc(OC)cc3)cc2C(=O)N([C@@H](C)CO)C[C@@H]1C	1.9	-1.4	-1.5	x	-6.0[16.7 µM]	-6.5[16.7 µM]
O=C(CCc1ccc(S(=O)(=O)NCCc2ccccc2)cc1)N1CCN(Cc2ccc3c(c2)OCO3)CC1	x	x	x	-2.9	58.6	76.9*
COCc1c(C#N)c(NCc2cc(OC)c(OC)c(OC)c2)nc(C)c1[N+](=O)[O-]	-5.9	x	-1.2	x	x	56.7*
CC(C)C[C@H](NC(=O)c1[nH]cnc1C(=O)N[C@@H](Cc1ccccc1)C(=O)OC(C)(C)C)C(=O)OCc1ccccc1	9.7	x	1.4	1.3	4.4	58.5*
COc1ccc2c(c1)C(O)C(CO)C(C(=O)O)C2 (stereo not given)	8.4	7.1	10.5*	x	x	-6.0
CCc1ccccc1NC(=O)c1cc([N+](=O)[O-])ccc1N1CCOCC1	9.5	7.2	1.0	-3.0	-1.2	-14.6
CC(NC1CCCCC1)C(=O)NN=C(c1ccccc1)c1ccccc1 (stereo not given)	-25.4*	1.0	-4.6	x	x	23.7
CN(C)C(=O)C[C@H]1CC[C@H]2[C@H](COc3ccc(NC(=O)C4CCC4)cc3C(=O)N2C)O1	4.7	-3.8	-0.9	x	x	x
Cc1cc2ccccc2nc1-c1ccccc1F	-15.8*	9.8	1.1	x	x	-11.7
O=C(NCCc1ccccc1)[C@@H]1[C@@H](CO)[C@@H]2Cn3c(cccc3=O)[C@H]1N2C(=O)C1CCC1	2.3	12.7	0.7	101.8*	39.7[16.7 µM]	x
COc1ccccc1CNC(=O)c1ccc(S(=O)(=O)N(C)C)cc1	x	4.6	x	5.8	-1.2	-17.4
CC(=O)N1CCC(N(CCN2CCOCC2)C(=O)Nc2ccc(Cl)c(Cl)c2)CC1	-40.0*	-20.3	6.5	1.9	-1.6	2.8
O=C(CNCC1CCCCC1)Nc1ccccc1N1CCCCC1	x	x	x	1.2	20.3	74.7*
CCc1nn2c(=O)cc(COc3ccc(NC(=O)c4ccco4)cc3)nc2s1	7.8	2.1	-0.4	9.9	0.8	7.9
O=c1cc(Cl)[nH]c(=O)n1CCNc1ncc(C(F)(F)F)cc1Cl	x	2.5	x	x	-1.3	x
Cc1nc(N2CCOCC2)nc(Oc2ccccc2)c1[N+](=O)[O-]	-43.2*	-3.8	-0.2	x	x	12.7
C[C@@H]1CN([C@@H](C)CO)C(=O)c2cc(NC(=O)Nc3ccc4c(c3)OCO4)ccc2O[C@@H](C)CCCCO[C@H]1CN(C)Cc1ccc(C(F)(F)F)cc1	1.4	-4.1	2.1	56.7	-9.5[16.7 µM]	61.2*[16.7 µM]
CNC[C@H]1Oc2c(NC(=O)Nc3ccc(C(F)(F)F)cc3)cccc2C(=O)N([C@@H](C)CO)C[C@H]1C	-57.8	-7.1	-3.5	-1.9	-0.9[16.7 µM]	63.4*[16.7 µM]
COc1ccc(N2CC(C(=O)Nc3nc4ccc(F)cc4s3)CC2=O)c(OC)c1 (stereo not given)	-30.5*	-8.3	-0.3	-3.6	x	8.9
COc1ccc2c3c(n(C)c2c1)[C@H](CO)N(C(=O)NC(C)C)CC31CN(C(=O)NC(C)C)C1	3.0	12.1	-1.9	x	x	-13.0[16.7 µM]
Cc1sc2ncnc(N3CCN(c4ncccn4)CC3)c2c1C	x	x	x	2.9	-5.3	x
C[C@H]1CN([C@@H](C)CO)C(=O)c2ccccc2-c2ccccc2CO[C@@H]1CN(C)S(=O)(=O)c1ccsc1	13.2	-25.2	x	x	x	x
SMILES	rRNA inh HTS	INS-1E GSIS act	F508del corr	Cneo AK release	miR122 inh	HIV Env fusion
CCC(=O)N1CC2(CN(Cc3ccc(Cl)cc3)C2)c2c(n(C)c3cc(OC)ccc23)[C@@H]1CO	-53.8	-5.3	2.6	x	x	x
COCC(=O)N1[C@@H]2c3ccc(-c4ccc(F)cc4)c(=O)n3C[C@@H]2[C@@H](CO)[C@@H]1C(=O)Nc1ccccc1	-1.4	-2.6	0.6	0.5	-6.5[16.7 µM]	x
CCOc1ccccc1-c1cc(C(=O)N/N=C/c2cccnc2)c2ccccc2n1	x	x	-0.3	-0.5	-1.7	10.9
C[C@@H]1CN([C@H](C)CO)C(=O)c2cc(-c3ccncc3)cnc2O[C@@H]1CN(C)C(=O)C1CCC1	2.2	17.1	-1.9	x	-1.0[16.7 µM]	-9.8[16.7 µM]
CS(=O)(=O)N1[C@@H]2CN(CC(F)(F)F)C[C@H]1C2c1ccc(Br)cc1 (stereo not given in full)	-23.6	-19.5	x	x	x	x
CCCCN(C(=O)CCn1c(=O)oc2ccccc21)c1ccccc1	-26.9*	-1.6	0.7	-1.7	3.1	6.1
COC(=O)COc1ccc(S(=O)(=O)NCCC2=CCCCC2)cc1C	-21.0*	-45.2	0.9	x	6.2	x
Nc1[nH]c(C(=O)c2ccccc2)c(-c2ccc(F)cc2)c1C(=O)NCc1ccccc1	3.2	8.2	0.2	x	x	-60.3
O=C(Cc1ccccc1[N+](=O)[O-])NCc1ccc(Cl)cc1	x	x	x	-0.7	-2.7	x
O=C(Nc1ccccc1F)Nc1ccccc1N1CCCCC1	-31.2*	6.8	x	7.6	2.9	31.3
CCCCN(C)CCNC(=O)c1ccc(Cn2c(=S)[nH]c3ccc(Br)cc3c2=O)cc1	-52.8*	-4.1	1.3	x	x	20.4
COc1ccc(OC)c(NC(=O)COc2ccc3c(c2)CCC3)c1	-14.5	0.2	-7.0	-0.5	x	70.1*
COc1ccc(/C=C/C(=O)Nc2cccc(F)c2)cc1S(=O)(=O)N1CCOCC1	-26.7*	-10.2	-4.4	-8.0	2.5	13.4
O=C(CN1C(=O)NC2(CCCc3ccccc32)C1=O)c1ccc(F)cc1 (stereo not given)	-1.3	23.3	-3.3	3.2	0.0	-6.3
COc1cccc(NC(=O)N[C@@H]2C=C[C@H](CC(=O)N3CCN(C)CC3)O[C@H]2CO)c1	0.4	2.0	-0.4	-0.9	x	-9.3[16.7 µM]
C[C@H](CO)N1C[C@H](C)[C@H](CN(C)C(=O)Nc2cccc3ccccc23)Oc2ncc(C#Cc3ccc(C(F)(F)F)cc3)cc2C1=O	3.5	12.0	-1.0	-6.0	-30.7[16.7 µM]	x
O=C(Cn1ncc2c(=O)oc3ccccc3c21)N1CCc2ccccc2C1	2.2	x	-1.6	3.8	x	24.2
CC(C)[C@@H](C)NC(=O)N(C)C[C@@H]1OCc2ccccc2-c2ccccc2C(=O)N([C@H](C)CO)C[C@H]1C	-1.6	4.4	-1.3	-3.9	x	-1.0[16.7 µM]
O=C(C1CCCO1)N1CCN(C(=S)Nc2ccc(F)c(Cl)c2)CC1 (stereo not given)	-29.5*	12.5	0.8	-0.2	-1.0	27.1
COc1ccc(/C=C/C(=O)Nc2cc(S(=O)(=O)N3CCCCC3)ccc2N2CCCCC2)cc1OC	x	-1.9	x	3.0	-3.0	43.3
CCC(=O)Nc1ccc2c(c1)C(=O)N(C)C[C@H](OC)[C@H](C)CN(CCc1ccccc1)[C@@H](C)CO2	-0.5	3.6	1.9	-2.6	14.1[16.7 µM]	0.1[16.7 µM]
